# In ChEMBL document CHEMBL3352384, “Synthesis and biological activity of new salicylanilide N,N-disubstituted carbamates and thiocarbamates” (Bioorg Med Chem, 2014):
# Legend:
# Mycobacterium kansasii [1] = test: Antimycobacterial activity against Mycobacterium kansasii 235/80 assessed as complete growth inhibition after 21 days; type: functional; settings: 235/80, 504 h
# Outline: (§1)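 Dilutions of M. kansasii inoculum were 10-4 for strain 235/80 and 10-5 for clinical isolate 6509/96. MIC was the lowest concentration giving complete growth inhibition, run in quadruplicate and repeated twice.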
# [2] = Inhibition of Mycobacterium tuberculosis H37Rv isocitrate lyase assessed as glyoxylate phenyl hydrazone formation at 10 uM
# [3] = Selectivity index, ratio of IC50 for human HepG2 cells to MIC for Mycobacterium tuberculosis H37Rv; type: toxicity, cell-based; settings: read-out: Selectivity Index
# Outline: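 Selectivity index = HepG2 IC50 / MIC. HepG2 cells (passage 3–4) grown in Eagle's MEM with 10% FBS, L-glutamine and non-essential amino acids. Compounds added from DMSO, eight concentrations in triplicate, tetrazolium-reduction colorimetric read-out.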
# Mycobacterium kansasii [4] = test: Antimycobacterial activity against Mycobacterium kansasii 235/80 assessed as complete growth inhibition after 14 days; type: functional; settings: 235/80, 336 h; outline: as §1
# Mycobacterium kansasii [5] = test: Antimycobacterial activity against clinical isolate Mycobacterium kansasii 6509/96 assessed as complete growth inhibition after 14 days; type: functional; settings: 6509/96, 336 h; outline: as §1
# [6] = test system: Mycobacterium tuberculosis; test: Antimycobacterial activity against Mycobacterium tuberculosis H37Rv 331/88 assessed as complete growth inhibition after 14 days; type: functional; settings: H37Rv 331/88, 336 h
# Outline: (§2)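 M. tuberculosis 331/88 (H37Rv) inoculum diluted 10-3, M. avium 330/88 diluted 10-5. MIC is the lowest concentration giving complete growth inhibition. Isoniazid and p-aminosalicylic acid as references. Quadruplicate, repeated twice.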
# HepG2 = test: Cytotoxicity against human HepG2 cells assessed as reduction in cell viability after 24 hrs by MTS assay; type: cell-based; settings: HepG2, 24 h
# Outline: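 HepG2 hepatocellular carcinoma cells (passage 3–4) were grown in Eagle's MEM with 10% FBS, 1% L-glutamine and non-essential amino acids. Compounds were added from DMSO at eight concentrations in triplicate, with 10% DMSO as the 0% viability control. Viability was read by tetrazolium salt reduction (CellTiter 96 AQueous One). IC50 is the concentration reducing viability to 50% of control.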
# Mycobacterium kansasii [7] = test: Antimycobacterial activity against Mycobacterium kansasii 235/80 assessed as complete growth inhibition after 7 days; type: functional; settings: 235/80, 168 h; outline: as §1
# Mycobacterium avium [8] = test: Antimycobacterial activity against Isoniazid, rifampicin, ofloxacin and ethambutol-resistant Mycobacterium avium 330/88 assessed as complete growth inhibition after 14 days; type: functional; settings: 330/88, 336 h; outline: as §2
# Mycobacterium kansasii [9] = test: Antimycobacterial activity against clinical isolate Mycobacterium kansasii 6509/96 assessed as complete growth inhibition after 7 days; type: functional; settings: 6509/96, 168 h; outline: as §1
# Mycobacterium kansasii [10] = test: Antimycobacterial activity against clinical isolate Mycobacterium kansasii 6509/96 assessed as complete growth inhibition after 21 days; type: functional; settings: 6509/96, 504 h; outline: as §1
# Mycobacterium avium [11] = test: Antimycobacterial activity against Isoniazid, rifampicin, ofloxacin and ethambutol-resistant Mycobacterium avium 330/88 assessed as complete growth inhibition after 21 days; type: functional; settings: 330/88, 504 h; outline: as §2
# [12] = test system: Mycobacterium tuberculosis; test: Antimycobacterial activity against Mycobacterium tuberculosis H37Rv 331/88 assessed as complete growth inhibition after 21 days; type: functional; settings: H37Rv 331/88, 504 h; outline: as §2
# in vitro = settings: human, HepG2 cells
# [13] = test system: Staphylococcus epidermidis; test: Antimicrobial activity against Staphylococcus epidermidis H 6966/08 after 24 hrs by microdilution method; type: functional; settings: H 6966/08, 24 h
# Outline: (§3)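 Broth microdilution in Mueller-Hinton broth, compounds dissolved in DMSO, final concentrations 500 to 0.49 µM. Benzylpenicillin and bacitracin were run as comparators. MIC was taken as 95% (IC95) or greater growth reduction versus control. Each determination was done twice.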
# [14] = test system: Staphylococcus epidermidis; test: Antimicrobial activity against Staphylococcus epidermidis H 6966/08 after 48 hrs by microdilution method; type: functional; settings: H 6966/08, 48 h; outline: as §3
# [15] = test system: Trichophyton mentagrophytes; test: Antimicrobial activity against Trichophyton mentagrophytes 445 after 72 hrs by microdilution method; type: functional; settings: Trichophyton mentagrophytes, 445, 72 h
# Outline: (§4)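 Broth microdilution in RPMI 1640 with glutamine, with fluconazole and amphotericin B as references. For filamentous fungi, MIC is expressed as the IC50, i.e. the concentration giving 50% growth reduction versus control. Each determination was done twice.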
# [16] = Selectivity index, ratio of IC50 for human HepG2 cells to MIC for Trichophyton mentagrophytes 445
# Staphylococcus aureus [17] = test: Antimicrobial activity against methicillin-resistant Staphylococcus aureus H 5996/08 after 48 hrs by microdilution method; type: functional; settings: H 5996/08, 48 h
# Outline: (§5)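 Mueller-Hinton broth microdilution; compounds dissolved in DMSO, final concentrations 500 to 0.49 µM. […] Benzylpenicillin and bacitracin as comparators. Each determination done twice.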
# Staphylococcus aureus [18] = test: Antimicrobial activity against methicillin-resistant Staphylococcus aureus H 5996/08 after 24 hrs by microdilution method; type: functional; settings: H 5996/08, 24 h; outline: as §5
# Enterococcus sp. [19] = test: Antimicrobial activity against Enterococcus sp. J 14365/08 after 48 hrs by microdilution method; type: functional; settings: J 14365/08, 48 h; outline: as §3
# Enterococcus sp. [20] = test: Antimicrobial activity against Enterococcus sp. J 14365/08 after 24 hrs by microdilution method; type: functional; settings: J 14365/08, 24 h; outline: as §3
# [21] = test system: Trichophyton mentagrophytes; test: Antimicrobial activity against Trichophyton mentagrophytes 445 after 120 hrs by microdilution method; type: functional; settings: Trichophyton mentagrophytes, 445, 120 h; outline: as §4
# Staphylococcus aureus [22] = test: Antimicrobial activity against Staphylococcus aureus CCM 4516/08 after 48 hrs by microdilution method; type: functional; settings: CCM 4516/08, 48 h; outline: as §5
# [23] = Selectivity index, ratio of IC50 for human HepG2 cells to MIC for atypical mycobacteria
# Outline: (§6)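 Selectivity index = HepG2 IC50 / MIC. HepG2 cells (passage 3–4) grown in Eagle's MEM with 10% FBS, L-glutamine and non-essential amino acids. Compounds added from DMSO, eight concentrations in triplicate, tetrazolium-reduction colorimetric read-out. IC50 is the concentration reducing viability to 50% of control; 10% DMSO as 0% viability.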
# [24] = Selectivity index, ratio of IC50 for human HepG2 cells to MIC for methicillin-resistant Staphylococcus aureus H 5996/08; outline: as §6
# Staphylococcus aureus [25] = test: Antimicrobial activity against Staphylococcus aureus CCM 4516/08 after 24 hrs by microdilution method; type: functional; settings: CCM 4516/08, 24 h; outline: as §5
smiles,measurement,setting,value
NNC(=O)c1ccncc1 [ISONIAZID],MIC,Mycobacterium kansasii [1],> 250 µM
same,inhibition,[2],0%
same,selectivity ratio,[3],> 250
same,MIC,Mycobacterium kansasii [4],> 250 µM
same,MIC,Mycobacterium kansasii [5],4 µM
same,MIC,[6],0.5 µM
same,IC50,HepG2,> 250 µM
same,MIC,Mycobacterium kansasii [7],> 250 µM
same,MIC,Mycobacterium avium [8],> 250 µM
same,MIC,Mycobacterium kansasii [9],2 µM
same,MIC,Mycobacterium kansasii [10],4 µM
same,MIC,Mycobacterium avium [11],> 250 µM
same,MIC,[12],1 µM
same,selectivity ratio,in vitro,≥ 31.3
CN(C)C(=S)Oc1ccc(Cl)cc1C(=O)Nc1ccc(F)cc1,MIC,Mycobacterium kansasii [1],32 µM
same,inhibition,[2],7%
same,selectivity ratio,[3],7.3
same,MIC,Mycobacterium kansasii [4],32 µM
same,MIC,[13],31.2 µM
same,MIC,[14],31.2 µM
same,MIC,Mycobacterium kansasii [5],32 µM
same,MIC,[6],8 µM
same,MIC,[15],7.81 µM
same,Selectivity Index,[16],15
same,MIC,Staphylococcus aureus [17],31.2 µM
same,IC50,HepG2,117 µM
same,MIC,Staphylococcus aureus [18],31.2 µM
same,MIC,Enterococcus sp. [19],> 500 µM
same,MIC,Enterococcus sp. [20],> 500 µM
same,MIC,Mycobacterium kansasii [7],16 µM
same,MIC,[21],7.81 µM
same,MIC,Staphylococcus aureus [22],31.2 µM
same,Selectivity Index,[23],3.7
same,MIC,Mycobacterium avium [8],32 µM
same,MIC,Mycobacterium kansasii [9],16 µM
same,MIC,Mycobacterium kansasii [10],32 µM
same,MIC,Mycobacterium avium [11],32 µM
same,MIC,[12],16 µM
same,Selectivity Index,[24],3.7
same,MIC,Staphylococcus aureus [25],15.6 µM
CN(C)C(=O)Oc1ccc(Cl)cc1C(=O)Nc1ccc(Cl)cc1,MIC,Mycobacterium kansasii [1],62.5 µM
same,inhibition,[2],6%
same,selectivity ratio,[3],11.8
same,MIC,Mycobacterium kansasii [4],62.5 µM
same,MIC,[13],125 µM
same,MIC,[14],125 µM
same,MIC,Mycobacterium kansasii [5],125 µM
same,MIC,[6],16 µM
same,MIC,[15],31.2 µM
same,Selectivity Index,[16],6
same,MIC,Staphylococcus aureus [17],125 µM
same,IC50,HepG2,189 µM
same,MIC,Staphylococcus aureus [18],62.5 µM
same,MIC,Enterococcus sp. [19],> 125 µM
same,MIC,Enterococcus sp. [20],125 µM
same,MIC,Mycobacterium kansasii [7],62.5 µM
same,MIC,[21],31.2 µM
same,MIC,Staphylococcus aureus [22],125 µM
same,Selectivity Index,[23],1.5
same,MIC,Mycobacterium avium [8],62.5 µM
same,MIC,Mycobacterium kansasii [9],62.5 µM
same,MIC,Mycobacterium kansasii [10],125 µM
same,MIC,Mycobacterium avium [11],62.5 µM
same,MIC,[12],16 µM
same,Selectivity Index,[24],1.5
same,MIC,Staphylococcus aureus [25],62.5 µM
CN(C)C(=O)Oc1ccc(Cl)cc1C(=O)Nc1ccc(F)cc1,MIC,Mycobacterium kansasii [1],125 µM
same,inhibition,[2],8%
same,selectivity ratio,[3],14
same,MIC,Mycobacterium kansasii [4],125 µM
same,MIC,[13],> 125 µM
same,MIC,[14],> 125 µM
same,MIC,Mycobacterium kansasii [5],125 µM
same,MIC,[6],32 µM
same,MIC,[15],125 µM
same,Selectivity Index,[16],3.6
same,MIC,Staphylococcus aureus [17],> 125 µM
same,IC50,HepG2,444 µM
same,MIC,Staphylococcus aureus [18],> 125 µM
same,MIC,Enterococcus sp. [19],> 125 µM
same,MIC,Enterococcus sp. [20],125 µM
same,MIC,Mycobacterium kansasii [7],62.5 µM
same,MIC,[21],125 µM
same,MIC,Staphylococcus aureus [22],> 125 µM
same,Selectivity Index,[23],3.6
same,MIC,Mycobacterium avium [8],125 µM
same,MIC,Mycobacterium kansasii [9],62.5 µM
same,MIC,Mycobacterium kansasii [10],125 µM
same,MIC,Mycobacterium avium [11],125 µM
same,MIC,[12],32 µM
same,Selectivity Index,[24],<=3.6
same,MIC,Staphylococcus aureus [25],125 µM
CN(C)C(=S)Oc1ccc(Cl)cc1C(=O)Nc1ccc(C(F)(F)F)cc1,MIC,Mycobacterium kansasii [1],32 µM
same,inhibition,[2],12%
same,selectivity ratio,[3],16.8
same,MIC,Mycobacterium kansasii [4],32 µM
same,MIC,[13],31.2 µM
same,MIC,[14],31.2 µM
same,MIC,Mycobacterium kansasii [5],32 µM
same,MIC,[6],4 µM
same,MIC,[15],500 µM
same,Selectivity Index,[16],<1
same,MIC,Staphylococcus aureus [17],7.81 µM
same,IC50,HepG2,67.3 µM
same,MIC,Staphylococcus aureus [18],7.81 µM
same,MIC,Enterococcus sp. [19],> 500 µM
same,MIC,Enterococcus sp. [20],> 500 µM
same,MIC,Mycobacterium kansasii [7],16 µM
same,MIC,[21],500 µM
same,MIC,Staphylococcus aureus [22],7.81 µM
same,Selectivity Index,[23],2.1
same,MIC,Mycobacterium avium [8],16 µM
same,MIC,Mycobacterium kansasii [9],16 µM
same,MIC,Mycobacterium kansasii [10],32 µM
same,MIC,Mycobacterium avium [11],16 µM
same,MIC,[12],4 µM
same,Selectivity Index,[24],8.6
same,MIC,Staphylococcus aureus [25],7.81 µM
CN(C)C(=S)Oc1ccc(Cl)cc1C(=O)Nc1ccc(Cl)cc1,MIC,Mycobacterium kansasii [1],16 µM
same,inhibition,[2],6%
same,selectivity ratio,[3],10.4
same,MIC,Mycobacterium kansasii [4],16 µM
same,MIC,[13],7.81 µM
same,MIC,[14],31.2 µM
same,MIC,Mycobacterium kansasii [5],16 µM
same,MIC,[6],4 µM
same,MIC,[15],1.95 µM
same,Selectivity Index,[16],442.8
same,MIC,Staphylococcus aureus [17],7.81 µM
same,IC50,HepG2,83.5 µM
same,MIC,Staphylococcus aureus [18],3.9 µM
same,MIC,Enterococcus sp. [19],> 125 µM
same,MIC,Enterococcus sp. [20],125 µM
same,MIC,Mycobacterium kansasii [7],8 µM
same,MIC,[21],1.95 µM
same,MIC,Staphylococcus aureus [22],7.81 µM
same,Selectivity Index,[23],5.2
same,MIC,Mycobacterium avium [8],16 µM
same,MIC,Mycobacterium kansasii [9],16 µM
same,MIC,Mycobacterium kansasii [10],16 µM
same,MIC,Mycobacterium avium [11],16 µM
same,MIC,[12],8 µM
same,Selectivity Index,[24],21.4
same,MIC,Staphylococcus aureus [25],3.9 µM
